From ChEMBL document CHEMBL1126107, “Structure-activity relationships of imidazo[4,5-f]quinoline partial structures and analogs. Discovery of pyrazolo[3,4-f]quinoline derivatives as potent immunostimulants” (1992)
≈ marks a conversion by molar mass, not a printed value.

What follows are compounds tested on Escherichia coli (assay: In vitro antibacterial activity on sensitivity of Escherichia coli N63 to gentamicin at a concentration of 0 ug/mL). Details: not given.
Type: functional
Outline: (§1)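 Checkerboard broth microdilution of E. coli N63, inoculated from overnight BHI agar growth, in Mueller-Hinton broth with serial 2-fold dilutions of aminoquinoline and gentamicin. Overnight at 37 °C. Growth read as turbidity at 600 nm, corrected with uninoculated drug-containing wells for insoluble compound. Gentamicin MIC determined at each fixed aminoquinoline concentration.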

| Compound | MIC [µg/mL] |
| --- | --- |
| COc1cccc(Nc2cc(C)nc3ccc4c[nH]nc4c23)c1 | 0.25 (≈ 0.821 µM) |
| Cc1cc(Nc2ccc(OCC3CCCCC3)cc2)c2c(ccc3[nH]cnc32)n1 | 0.5 (≈ 1.29 µM) |

These compounds were tested on Escherichia coli (assay: In vitro antibacterial activity on sensitivity of Escherichia coli N63 to gentamicin at a concentration of 1.56 ug/mL). Details: not given.
Type: functional
Outline: as §1

| Compound | MIC [µg/mL] |
| --- | --- |
| COc1cccc(Nc2cc(C)nc3ccc4c[nH]nc4c23)c1 | 0.25 (≈ 0.821 µM) |
| Cc1cc(Nc2ccc(OCC3CCCCC3)cc2)c2c(ccc3[nH]cnc32)n1 | 0.25 (≈ 0.647 µM) |

What follows are compounds tested on Escherichia coli (assay: In vitro antibacterial activity on sensitivity of Escherichia coli N63 to gentamicin at a concentration of 100 ug/mL). Details: not given.
Type: functional
Outline: as §1

| Compound | MIC [µg/mL] |
| --- | --- |
| Cc1cc(Nc2ccc(OCC3CCCCC3)cc2)c2c(ccc3[nH]cnc32)n1 | 0.063 (≈ 0.163 µM) |

What follows are compounds tested on Escherichia coli (assay: In vitro antibacterial activity on sensitivity of Escherichia coli N63 to gentamicin at a concentration of 12.5 ug/mL). Details: not given.
Type: functional
Outline: as §1

| Compound | MIC [µg/mL] |
| --- | --- |
| COc1cccc(Nc2cc(C)nc3ccc4c[nH]nc4c23)c1 | 0.25 (≈ 0.821 µM) |
| Cc1cc(Nc2ccc(OCC3CCCCC3)cc2)c2c(ccc3[nH]cnc32)n1 | 0.125 (≈ 0.323 µM) |

Each compound was assayed on Escherichia coli (assay: In vitro antibacterial activity on sensitivity of Escherichia coli N63 to gentamicin at a concentration of 25 ug/mL). Details: not given.
Type: functional
Outline: as §1

| Compound | MIC [µg/mL] |
| --- | --- |
| COc1cccc(Nc2cc(C)nc3ccc4c[nH]nc4c23)c1 | 0.25 (≈ 0.821 µM) |
| Cc1cc(Nc2ccc(OCC3CCCCC3)cc2)c2c(ccc3[nH]cnc32)n1 | 0.125 (≈ 0.323 µM) |

The compounds below were run on Escherichia coli (assay: In vitro antibacterial activity on sensitivity of Escherichia coli N63 to gentamicin at a concentration of 3.13 ug/mL). Details: not given.
Type: functional
Outline: as §1

| Compound | MIC [µg/mL] |
| --- | --- |
| COc1cccc(Nc2cc(C)nc3ccc4c[nH]nc4c23)c1 | 0.25 (≈ 0.821 µM) |
| Cc1cc(Nc2ccc(OCC3CCCCC3)cc2)c2c(ccc3[nH]cnc32)n1 | 0.25 (≈ 0.647 µM) |

Each compound was assayed on Escherichia coli (assay: In vitro antibacterial activity on sensitivity of Escherichia coli N63 to gentamicin at a concentration of 50 ug/mL). Details: not given.
Type: functional
Outline: as §1

| Compound | MIC [µg/mL] |
| --- | --- |
| COc1cccc(Nc2cc(C)nc3ccc4c[nH]nc4c23)c1 | 0.25 (≈ 0.821 µM) |
| Cc1cc(Nc2ccc(OCC3CCCCC3)cc2)c2c(ccc3[nH]cnc32)n1 | 0.063 (≈ 0.163 µM) |

What follows are compounds tested on Escherichia coli (assay: Effective dose at which 100% protection occurs in mice infected with Escherichia coli). Details: not given.
Type: functional
Outline: (§2)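 Female NSA (CF-1) mice, 11–16 g, dosed sc with compound in pyrogen-free saline or water 24 h before ip injection of 0.5 mL E. coli N63 (~4×10^7 CFU/mL, from log-phase L broth culture). Subtherapeutic gentamicin given sc at 0.5, 4 and 24 h postinfection. Ten mice per group. Survival versus infected untreated controls. Minimum effective dose is the sc dose giving significant protection (p < 0.05). The 100%-protection dose is also reported.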

| Compound | ED100 [mg/kg] |
| --- | --- |
| Cc1cc(NC2CCCCC2)c2c(ccc3[nH]cnc32)n1 | 6 |
| Cc1cc(Nc2ccc(OCc3ccccc3)cc2)c2c(ccc3c[nH]nc32)n1 | 6 |
| COc1cccc(Nc2cc(C)nc3ccc4c[nH]nc4c23)c1 | 17 |
| CCCCc1ccc(Nc2cc(C)nc3ccc4[nH]cnc4c23)cc1 | 15 |
| CCCCOc1ccc(Nc2cc(C)nc3ccc4[nH]cnc4c23)cc1 | 15 |
| Cc1cc(Nc2ccc(C#N)cc2)c2c(ccc3[nH]cnc32)n1 | 2 |
| Cc1cc(Nc2ccc(OCC3CCCCC3)cc2)c2c(ccc3[nH]cnc32)n1 | 5 |
| COc1cccc(Nc2cc(C)nc3ccc4[nH]cnc4c23)c1 | 50 |

What follows are compounds tested on Escherichia coli (assay: Minimum subcutaneous effective dose required to protect mice from systemic Escherichia coli). Details: sc, read-out: MED.
Type: functional
Outline: as §2

| Compound | minimal effective dose [mg/kg] |
| --- | --- |
| COc1cccc(Nc2cc(C)nc3ccccc23)c1 | > 50 |
| Cc1cc(NC2CCCCC2)c2c(ccc3[nH]cnc32)n1 | 6 |
| COc1cccc(NC(=O)c2cccc3[nH]cnc23)c1 | > 50 |
| CCCCOc1ccc(Nc2cc(C)nc3ccccc23)cc1 | > 50 |
| Cc1cc(Nc2ccc(OCc3ccccc3)cc2)c2c(ccc3c[nH]nc32)n1 | 2 |
| Cc1cc(Nc2ccc(OCc3ccccc3)cc2)c2ccccc2n1 | > 50 |
| COc1cccc(Nc2cc(C)nc3ccc4c[nH]nc4c23)c1 | 6 |
| CCCCc1ccc(Nc2cc(C)nc3ccc4[nH]cnc4c23)cc1 | 5 |
| COc1cccc(Sc2cc(C)nc3ccc4[nH]cnc4c23)c1 | > 50 |
| CCCCOc1ccc(Nc2cc(C)nc3ccc4[nH]cnc4c23)cc1 | 5 |
| COc1cccc(Nc2cc(C)nc(C)c2/C(C)=N/O)c1 | > 100 |
| COc1cccc(Nc2cc(C)nc(C)c2C(C)O)c1 (stereo not drawn) | > 100 |
| CCCCc1ccc(Nc2cc(C)nc3ccccc23)cc1 | > 50 |
| O=C(Nc1ccc(OCC2CCCCC2)cc1)c1cccc2[nH]cnc12 | > 50 |
| Cc1cc(Nc2ccc(C#N)cc2)c2c(ccc3[nH]cnc32)n1 | 2 |
| COc1cccc(Nc2cc(C)nc(C)c2C(C)=O)c1 | > 100 |
| Cc1cc(Nc2ccc(OCC3CCCCC3)cc2)c2c(ccc3[nH]cnc32)n1 | 1 |
| COc1cccc(Nc2cc(C)nc3ccc4[nH]ncc4c23)c1 | > 50 |
| COc1cccc(Nc2cc(C)nc3ccc4[nH]cnc4c23)c1 | 6 |
| COc1cccc(N(C)c2cc(C)nc3ccc4[nH]cnc4c23)c1 | > 50 |
| O=C(NC1CCCCC1)c1cccc2[nH]cnc12 | > 50 |
| N#Cc1ccc(NC(=O)c2cccc3[nH]cnc23)cc1 | > 50 |

What follows are compounds tested on Mus musculus (assay: Minimum subcutaneous effective dose required to protect mice from systemic Escherichia coli; ND=No dose response). Details: not given.
Type: functional, organism-based
Outline: as §2

| Compound | MED |
| --- | --- |
| Cc1cc(Nc2ccc(OCc3ccccc3)cc2)c2c(ccc3[nH]ncc32)n1 | No dose response |

The compounds below were run on Mus musculus (assay: Effect of interval between drug treatment and challenge on activity in the mouse protection assay 0 days prior to infection at 1.7 mg/Kg). Details: not given.
Type: functional
Outline: (§3)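 Female NSA (CF-1) mice, 11–16 g, given compound sc in pyrogen-free saline or water (suspensions homogenized) at 6, 3, 1 or 0 days before ip challenge with 0.5 mL E. coli N63 (~4×10^7 CFU/mL). Gentamicin sc at 0.5, 4 and 24 h postinfection. Ten mice per group. Percent protection = (dead in control − dead in treated) ÷ dead in control × 100.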

| Compound | Protection [%] |
| --- | --- |
| COc1cccc(Nc2cc(C)nc3ccc4c[nH]nc4c23)c1 | 0 |
| Cc1cc(Nc2ccc(OCC3CCCCC3)cc2)c2c(ccc3[nH]cnc32)n1 | 0 |

What follows are compounds tested on Mus musculus (assay: Effect of interval between drug treatment and challenge on activity in the mouse protection assay 1 days prior to infection at 1.7 mg/Kg). Details: not given.
Type: functional
Outline: as §3

| Compound | Protection [%] |
| --- | --- |
| Cc1cc(Nc2ccc(OCC3CCCCC3)cc2)c2c(ccc3[nH]cnc32)n1 | 60 |

Same assay, conditions: in the assay text read “25 mg/Kg” for “1.7 mg/Kg”

| Compound | Protection [%] |
| --- | --- |
| COc1cccc(Nc2cc(C)nc3ccc4c[nH]nc4c23)c1 | 100 |

What follows are compounds tested on Mus musculus (assay: Effect of interval between drug treatment and challenge on activity in the mouse protection assay 3 days prior to infection at 1.7 mg/Kg). Details: not given.
Type: functional
Outline: as §3

| Compound | Protection [%] |
| --- | --- |
| COc1cccc(Nc2cc(C)nc3ccc4c[nH]nc4c23)c1 | 100 |
| Cc1cc(Nc2ccc(OCC3CCCCC3)cc2)c2c(ccc3[nH]cnc32)n1 | 40 |

Each compound was assayed on Mus musculus (assay: Effect of interval between drug treatment and challenge on activity in the mouse protection assay 6 days prior to infection at 1.7 mg/Kg). Details: not given.
Type: functional
Outline: as §3

| Compound | Protection [%] |
| --- | --- |
| COc1cccc(Nc2cc(C)nc3ccc4c[nH]nc4c23)c1 | 88 |
| Cc1cc(Nc2ccc(OCC3CCCCC3)cc2)c2c(ccc3[nH]cnc32)n1 | 0 |

What follows are compounds tested on Escherichia coli (assay: Compound was evaluated for efficacy in murine systemic Escherichia coli infection with subtherapeutic gentamycin treatment). Details: read-out: PD50.
Type: functional
Outline: (§4)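 Female NSA (CF-1) mice (11–16 g) were given test compound in pyrogen-free saline or water, or as a homogenized saline suspension, 24 h before ip challenge with 0.5 mL E. coli N63 (serotype O18) at about 4×10^7 CFU/mL. Gentamicin 0.5 mg/kg was given sc at 0.5, 4 and 24 h postinfection. Endpoint was survival, with 10 mice per group. PD50 was derived by probit analysis of pooled experiments.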

| Compound | ED50 [mg/kg] |
| --- | --- |
| COc1cccc(Nc2cc(C)nc3ccc4c[nH]nc4c23)c1 | 4.2 |
| Cc1cc(Nc2ccc(OCC3CCCCC3)cc2)c2c(ccc3[nH]cnc32)n1 | 0.5 |

These compounds were tested on Escherichia coli (assay: Compound was evaluated for efficacy in murine systemic Escherichia coli infection without subtherapeutic gentamycin treatment). Details: read-out: PD50.
Type: functional
Outline: as §4, with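 “No gentamicin” for “Gentamicin 0.5 mg/kg”, “given.” for “given sc at 0.5, 4 and 24 h postinfection.”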

| Compound | ED50 [mg/kg] |
| --- | --- |
| COc1cccc(Nc2cc(C)nc3ccc4c[nH]nc4c23)c1 | 9.8 |
| Cc1cc(Nc2ccc(OCC3CCCCC3)cc2)c2c(ccc3[nH]cnc32)n1 | 1.5 |

What follows are compounds tested on Escherichia coli (assay: In vitro antibacterial activity on sensitivity of Escherichia coli N63 to gentamicin at a concentration of 6.25 ug/mL). Details: not given.

| Compound | MIC [µg/mL] |
| --- | --- |
| COc1cccc(Nc2cc(C)nc3ccc4c[nH]nc4c23)c1 | 0.25 (≈ 0.821 µM) |
| Cc1cc(Nc2ccc(OCC3CCCCC3)cc2)c2c(ccc3[nH]cnc32)n1 | 0.25 (≈ 0.647 µM) |
